Source: ChEMBL document CHEMBL1155938, “Design, synthesis and biological evaluation of new tryptamine and tetrahydro-beta-carboline-based selective inhibitors of CDK4” (Bioorg Med Chem, 2008)

Assays:
[1] = molecular target: Cyclin-dependent kinase 4/cyclin D1 (Homo sapiens, UniProt P11802); assay: Inhibition of human CDK4/GST-cyclin D1 expressed in Sf9 cells assessed as retinoblastoma GST-RB152 phosphorylation
How it was run: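 CDK4 with GST-cyclin D1 was co-expressed in Sf-9, purified on glutathione-agarose and dialysed. The substrate was GST-RB152, expressed in E. coli BL21(DE3)pLysS (4 mM IPTG, 4 h, 37 °C). The buffer was 40 mM Tris pH 7.5, 20 mM MgCl₂, 0.1 mg/mL BSA plus inhibitors and DTT. 200 ng enzyme ran 30 min at 30 °C. Kinase-Glo luminescence (ATP depletion) gave IC50.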

[2] = molecular target: Cyclin-dependent kinase 2 (Homo sapiens, UniProt P24941); assay: Inhibition of human CDK2/GST-cyclin A expressed in Sf9 cells assessed as histone phosphorylation
How it was run: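 Sf-9 co-expressed CDK2 with GST-cyclin A, purified on glutathione-agarose and dialysed. Histone H1 was the substrate, in 40 mM Tris pH 7.5, 20 mM MgCl₂, 0.1 mg/mL BSA with phosphatase/protease inhibitors and DTT. Compounds came from 10 mM DMSO stock, serially diluted. 200 ng enzyme was incubated 30 min at 30 °C. ATP depletion was read by Kinase-Glo luminescence, and IC50 derived.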

Chain of Cyclin-dependent kinase 4/cyclin D1 (P11802 whole entry): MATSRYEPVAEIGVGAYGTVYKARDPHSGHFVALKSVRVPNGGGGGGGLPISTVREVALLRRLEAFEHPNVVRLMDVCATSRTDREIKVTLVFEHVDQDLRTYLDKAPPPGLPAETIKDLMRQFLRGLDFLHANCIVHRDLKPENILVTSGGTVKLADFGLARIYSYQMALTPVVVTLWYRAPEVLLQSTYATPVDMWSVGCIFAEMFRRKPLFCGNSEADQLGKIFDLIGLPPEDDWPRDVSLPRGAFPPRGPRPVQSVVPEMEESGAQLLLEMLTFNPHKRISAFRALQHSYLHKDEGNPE
Chain of Cyclin-dependent kinase 4/cyclin D1 (P24385 whole entry, further chain): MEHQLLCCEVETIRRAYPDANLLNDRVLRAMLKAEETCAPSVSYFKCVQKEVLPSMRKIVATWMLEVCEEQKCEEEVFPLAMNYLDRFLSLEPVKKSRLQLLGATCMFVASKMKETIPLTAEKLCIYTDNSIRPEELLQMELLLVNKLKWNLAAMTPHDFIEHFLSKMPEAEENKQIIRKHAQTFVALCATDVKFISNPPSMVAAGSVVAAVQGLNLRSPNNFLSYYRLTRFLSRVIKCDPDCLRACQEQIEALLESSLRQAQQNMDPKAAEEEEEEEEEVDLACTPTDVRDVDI

| IC50 [1] | IC50 [2] | SMILES |
| --- | --- | --- |
| 6 µM |  | CN(CCc1c[nH]c2ccccc12)C(=O)c1ccc(-c2ccccc2)cc1 |
| 18 µM | 335 µM | O=C(c1cccc(-c2ccccc2F)c1)N1CCc2c([nH]c3ccccc23)C1 |
| 28 µM | 424 µM | COc1cccc(-c2ccc(C(=O)N3CCc4c([nH]c5ccccc45)C3)cc2)c1 |
| 22 µM | 321 µM | COc1ccccc1-c1ccc(C(=O)N2CCc3c([nH]c4ccccc34)C2)cc1 |
| 15 µM | 406 µM | Cc1cccc(-c2ccccc2C(=O)NCCc2c[nH]c3ccccc23)c1 |
| 24 µM | 466 µM | Cc1ccc(-c2cccc(C(=O)N3CCc4c([nH]c5ccccc45)C3)c2)cc1 |
| 21 µM | 296 µM | O=C(c1ccc(-c2cccc(F)c2)cc1)N1CCc2c([nH]c3ccccc23)C1 |
| 17 µM | 310 µM | O=C(c1ccc(-c2ccccc2F)cc1)N1CCc2c([nH]c3ccccc23)C1 |
| 53 µM | 926 µM | COc1cccc(-c2ccccc2C(=O)NCCc2c[nH]c3ccccc23)c1 |
| 26 µM | 375 µM | COc1ccccc1-c1ccccc1C(=O)NCCc1c[nH]c2ccccc12 |
| 33 µM | 362 µM | COc1cccc(-c2cccc(C(=O)N3CCc4c([nH]c5ccccc45)C3)c2)c1 |
| 79 µM | 1110 µM | COc1ccccc1-c1cccc(C(=O)N2CCc3c([nH]c4ccccc34)C2)c1 |
| 20 µM | 417 µM | O=C(NCCc1c[nH]c2ccccc12)c1ccccc1-c1cccc(F)c1 |
| 79 µM | 921 µM | COc1ccc(-c2ccccc2C(=O)NCCc2c[nH]c3ccccc23)cc1 |
| 12 µM | 438 µM | O=C(c1ccc(-c2ccc(F)cc2)cc1)N1CCc2c([nH]c3ccccc23)C1 |
| 26 µM | 92 µM | CN(CCc1c[nH]c2ccccc12)C(=O)c1ccc(-c2ccncc2)cc1 |
| 39 µM | 354 µM | O=C(c1ccccc1-c1ccncc1)N1CCc2c([nH]c3ccccc23)C1 |
| 19 µM | 434 µM | O=C(c1ccccc1-c1ccccc1F)N1CCc2c([nH]c3ccccc23)C1 |
| 25 µM | 318 µM | O=C(c1cccc(-c2ccc(F)cc2)c1)N1CCc2c([nH]c3ccccc23)C1 |
| 36 µM | 312 µM | O=C(c1ccccc1-c1cccnc1)N1CCc2c([nH]c3ccccc23)C1 |
| 23 µM | 357 µM | O=C(c1ccccc1-c1ccc(F)cc1)N1CCc2c([nH]c3ccccc23)C1 |
| 11 µM | 465 µM | Cc1cccc(-c2cccc(C(=O)N3CCc4c([nH]c5ccccc45)C3)c2)c1 |

| IC50 [1] | IC50 [2] | SMILES |
| --- | --- | --- |
| 75 µM | 665 µM | Cc1ccccc1-c1cccc(C(=O)N2CCc3c([nH]c4ccccc34)C2)c1 |
| 9 µM | 736 µM | Cc1ccc(-c2ccc(C(=O)N3CCc4c([nH]c5ccccc45)C3)cc2)cc1 |
| 25 µM | 405 µM | Cc1cccc(-c2ccc(C(=O)N3CCc4c([nH]c5ccccc45)C3)cc2)c1 |
| 15 µM | 764 µM | O=C(NCCc1c[nH]c2ccccc12)c1ccc(-c2ccc(F)cc2)cc1 |
| 18 µM | 816 µM | Cc1ccc(-c2ccc(C(=O)NCCc3c[nH]c4ccccc34)cc2)cc1 |
| 38 µM | 1220 µM | O=C(NCCc1c[nH]c2ccccc12)c1ccccc1-c1ccc(F)cc1 |
| 86 µM | 1000 µM | O=C(NCCc1c[nH]c2ccccc12)c1cccc(-c2ccccc2)c1 |
| 21 µM | 875 µM | CN(CCc1c[nH]c2ccccc12)C(=O)c1ccc(-c2ccc(F)cc2)cc1 |
| 11.2 µM | 745 µM | CN(CCc1c[nH]c2ccccc12)C(=O)c1ccc(-c2ccc(C(C)(C)C)cc2)cc1 |
| 35 µM | 91 µM | CN(CCc1c[nH]c2ccccc12)C(=O)c1ccc(-c2ccc(-c3ccccc3)cc2)cc1 |
| 9.2 µM | 790 µM | CC(C)(C)c1ccc(-c2ccc(C(=O)NCCc3c[nH]c4ccccc34)cc2)cc1 |
| 27 µM | 611 µM | O=C(c1cccc(-c2cccc(F)c2)c1)N1CCc2c([nH]c3ccccc23)C1 |
| 30 µM | 150 µM | O=C(NCCc1c[nH]c2ccccc12)c1cccc(-c2cccnc2)c1 |
| 26 µM | 386 µM | Cc1cccc(-c2ccccc2C(=O)N2CCc3c([nH]c4ccccc34)C2)c1 |
| 35 µM | 480 µM | O=C(c1ccccc1-c1cccc(F)c1)N1CCc2c([nH]c3ccccc23)C1 |
| 32 µM | 340 µM | Cc1ccccc1-c1ccc(C(=O)N2CCc3c([nH]c4ccccc34)C2)cc1 |
| 16 µM | 855 µM | O=C(NCCc1c[nH]c2ccccc12)c1ccc(-c2ccccc2)cc1 |
| 38 µM | 262 µM | CC(C)(C)c1ccc(-c2ccccc2C(=O)NCCc2c[nH]c3ccccc23)cc1 |
| 49 µM | 289 µM | COc1ccc(-c2ccc(C(=O)N(C)CCc3c[nH]c4ccccc34)cc2)cc1 |
| 24 µM | 70 µM | Cc1ccc(-c2ccc(C(=O)N(C)CCc3c[nH]c4ccccc34)cc2)cc1 |
| 48 µM | 1090 µM | COc1ccc(-c2ccc(C(=O)NCCc3c[nH]c4ccccc34)cc2)cc1 |

| SMILES | IC50 [1] | IC50 [2] |
| --- | --- | --- |
| O=C1c2ccccc2-[n+]2ccc3c([nH]c4ccccc43)c21 [FASCAPLYSIN CHLORIDE] | 0.55 µM | 500 µM |
